{"data": "Published values of several laboratories", "target": "Serine/threonine-protein kinase PLK1 (PLK1, Homo sapiens, UniProt P53350)", "note": "Each line is one published result; the experiments were not run side by side."}
{"SMILES": "CN(C)C1CCN(CC#Cc2nn(C3CCCC3)c3nc(NCc4ccccc4)ncc23)C1 (stereo not drawn)", "effect on": "enzyme activity", "mode": "inhibitor", "technique": "FRET", "tested at": "1 µM", "endpoint": "inhibition", "result": "-5%"}
{"SMILES": "CS(=O)(=O)Nc1cccc(-c2csc(NC(=O)CSc3nc4nccnc4c(=O)n3CCc3ccccc3)n2)c1", "effect on": "enzyme activity", "mode": "inhibitor", "tested at": "10 µM", "endpoint": "inhibition", "result": "11%"}
{"SMILES": "CN1CC(Oc2cnc(C#N)cc2-c2ccn3nc(NC(=O)C4CC4)cc3c2)C1", "effect on": "enzyme activity", "mode": "inhibitor", "tested at": "1 µM", "endpoint": "inhibition", "result": "6%"}
{"SMILES": "COc1cc2ncnc(Nc3ccc(Oc4ccccc4)cc3C)c2cc1OC", "effect on": "enzyme activity", "mode": "inhibitor", "tested at": "1 µM", "endpoint": "inhibition", "result": "3%"}
{"SMILES": "O=C(O)[C@@H]1[C@@H](Cn2nnc3ccccc3c2=O)CC[C@H]1C(=O)c1ccc(OCCC2CCOCC2)cc1", "effect on": "cell-free assay", "technique": "competition with immobilised ligand", "tested at": "1 µM", "endpoint": "remaining binding", "result": "80%"}
{"SMILES": "FC(F)c1nc2ccccc2n1-c1nc(N2CCOCC2)nc(N2CCOCC2)n1", "effect on": "enzyme activity", "mode": "inhibitor", "tested at": "10 µM", "endpoint": "remaining activity", "result": "75%"}
{"SMILES": "CSc1nc(C)c(-c2ccnc(Nc3ccc(N4CCOCC4)cc3)c2)[nH]1", "effect on": "enzyme activity", "mode": "inhibitor", "tested at": "10 µM", "endpoint": "inhibition", "result": "6.3%"}
{"SMILES": "COc1cc(Nc2c(C#N)cnc3cc(OCCCN4CCN(C)CC4)c(OC)cc23)c(Cl)cc1Cl", "effect on": "cell-free assay", "tested at": "0.5 µM", "endpoint": "remaining signal", "result": "93.8%"}
{"SMILES": "Cc1ccc(NC(=O)c2ccc(C)c(C(F)(F)F)c2)cc1C#Cc1nn(C2CCC(O)CC2)c2ncnc(N)c12 (stereo not drawn)", "effect on": "cell-free assay", "tested at": "10 µM", "endpoint": "remaining signal", "result": "92%"}
{"SMILES": "CC/C(=N\\NC(=O)NCc1cccc(O)c1)c1ccc(O)c(C)c1O", "effect on": "enzyme activity", "mode": "inhibitor", "tested at": "0.1 µM", "endpoint": "inhibition", "result": "-2.6%"}
{"SMILES": "FC(F)(F)Oc1cccc(-c2cnc3ccc(-c4ccncc4)nn23)c1", "effect on": "enzyme activity", "mode": "inhibitor", "technique": "radiometric", "tested at": "1 µM", "endpoint": "activity vs control", "result": "93%"}
{"SMILES": "N#CCCc1ccc2c(c1)-c1[nH]c3ccc([N+](=O)[O-])cc3c1CC(=O)N2", "effect on": "cell-free assay", "tested at": "0.5 µM", "endpoint": "remaining signal", "result": "101%"}
{"SMILES": "Cn1c(=O)n(-c2ccc(C(C)(C)C#N)cc2)c2c3cc(-c4cnc5ccccc5c4)ccc3ncc21", "effect on": "enzyme activity", "mode": "inhibitor", "tested at": "10 µM", "endpoint": "remaining activity", "result": "95%"}
{"SMILES": "CCN(CC)c1ccc(C2=NNC(=O)CC2C)cc1[N+](=O)[O-] (stereo not drawn)", "effect on": "enzyme activity", "mode": "inhibitor", "tested at": "10 µM", "endpoint": "remaining activity", "result": "103%"}
{"SMILES": "O=C(Nc1cnn(-c2csc(C(=O)NC3COC3)c2)c1)Nc1c(F)cccc1Cl", "effect on": "enzyme activity", "mode": "inhibitor", "tested at": "5 µM", "endpoint": "remaining activity", "result": "95.5%"}
{"SMILES": "C=CC(=O)Nc1cc(Nc2nccc(Nc3cc(Cl)c(F)cc3C(C)(C)O)n2)c(OC)cc1N1CC[C@@H](N(C)C)C1", "effect on": "enzyme activity", "mode": "inhibitor", "tested at": "1 µM", "endpoint": "inhibition", "result": "11%"}
{"SMILES": "O=C(Nc1cnn(-c2csc(C(=O)NC3COC3)c2)c1)Nc1ccccc1Cl", "effect on": "enzyme activity", "mode": "inhibitor", "tested at": "5 µM", "endpoint": "remaining activity", "result": "97%"}
{"SMILES": "Nc1nc(NC2CCCCC2)sc1C(=O)c1ccccc1", "effect on": "enzyme activity", "mode": "inhibitor", "tested at": "10 µM", "endpoint": "remaining activity", "result": "82%"}
{"SMILES": "O=C1Nc2ccc(Cl)cc2C1=Cc1cc(Cl)c(O)c(Cl)c1", "effect on": "cell-free assay", "tested at": "0.5 µM", "endpoint": "remaining signal", "result": "99.8%"}
{"SMILES": "CNCc1ccccc1-c1csc([C@H](C)Nc2nc(C)nc3cc(OC)c(OC)cc23)c1", "effect on": "cell-free assay", "technique": "competition with immobilised ligand", "tested at": "1 µM", "endpoint": "remaining binding", "result": "85%"}
{"SMILES": "Cc1[nH]c(/C=C2\\C(=O)Nc3ccc(F)cc32)c(C)c1C(=O)N[C@H]1CCN(C(=O)N(C)C)C1", "effect on": "enzyme activity", "mode": "inhibitor", "tested at": "1 µM", "endpoint": "remaining activity", "result": "122%"}
{"SMILES": "Cn1nc(C(=O)NCc2ccc(C(=O)O)cc2)cc1-c1ccc2[nH]ccc2c1", "effect on": "cell-free assay", "technique": "competition with immobilised ligand", "tested at": "0.1 µM", "endpoint": "remaining binding", "result": "95%"}
{"SMILES": "CCN1CCN(Cc2ccc(NC(=O)c3ccc(C)c(Oc4ccnc5[nH]ccc45)c3)cc2C(F)(F)F)CC1", "effect on": "target engagement in cells", "mode": "inhibitor", "technique": "chemoproteomics", "cells": "Huh-7", "tested at": "10 µM", "endpoint": "inhibition", "result": "-35%"}
{"SMILES": "Cc1nc(C2CCN(C(=O)c3ccc(OC(F)(F)F)cc3N)CC2)c2ncc(N3CCN(C)CC3)cc2n1", "effect on": "cell-free assay", "technique": "competition with immobilised ligand", "tested at": "1 µM", "endpoint": "remaining binding", "result": "79%"}
{"SMILES": "Cc1ccc(C(=O)NCc2ccsc2)cc1C#Cc1cn(C(C)C)c2ncnc(N)c12", "effect on": "enzyme activity", "mode": "inhibitor", "tested at": "1 µM", "endpoint": "activity vs control", "result": "105%"}
{"SMILES": "Cc1cc(NC(=O)c2cccc(S(F)(F)(F)(F)F)c2)cc(-n2ccn3nc(-c4cccnc4)cc23)c1", "effect on": "cell-free assay", "technique": "competition with immobilised ligand", "tested at": "1 µM", "endpoint": "remaining binding", "result": "95.3%"}
{"SMILES": "CCCOc1ccc(OC)c(F)c1C(=O)c1ccc(C(=O)N[C@@H]2CNC[C@H]2NC(=O)c2ccc3[nH]ncc3c2)cc1", "effect on": "enzyme activity", "mode": "inhibitor", "tested at": "10 µM", "endpoint": "remaining activity", "result": "105%"}
{"SMILES": "Cc1cc(-n2nc(Cc3cc(F)cc(C(F)(F)F)c3)nc2C)ccc1C(N)=O", "effect on": "cell-free assay", "technique": "competition with immobilised ligand", "tested at": "1 µM", "endpoint": "remaining binding", "result": "100%"}
{"SMILES": "CS(=O)(=O)CCNCc1ccc(-c2ccc3ncnc(Nc4ccc(OCc5cccc(F)c5)c(Cl)c4)c3c2)o1", "effect on": "cell-free assay", "tested at": "0.5 µM", "endpoint": "remaining signal", "result": "99%"}
{"SMILES": "CNC(=O)Nc1ccc2c(c1)CC[C@@]21OC(=O)N(CC(=O)N(Cc2ccc(F)cc2)[C@@H](C)C(F)(F)F)C1=O", "effect on": "cell-free assay", "technique": "competition with immobilised ligand", "tested at": "1 µM", "endpoint": "remaining binding", "result": "63%"}
{"SMILES": "COc1cc(Nc2cnc(C#N)c(O[C@H](C)CN(C)C)n2)ncc1-c1cnn(C)c1", "effect on": "enzyme activity", "mode": "inhibitor", "technique": "radiometric", "tested at": "10 µM", "endpoint": "remaining activity", "result": "104%"}
{"SMILES": "O=C(NC[C@@H]1[C@H]2CN(C(=O)OCc3cc(C(F)(F)F)cc(C(F)(F)F)c3)C[C@@H]12)c1ccc2[nH]nnc2c1", "effect on": "cell-free assay", "technique": "competition with immobilised ligand", "tested at": "1 µM", "endpoint": "remaining binding", "result": "100%"}
{"SMILES": "CCN(CC)CCNC(=O)c1c(C)[nH]c(/C=C2\\C(=O)Nc3ccc(F)cc32)c1C", "effect on": "enzyme activity", "mode": "inhibitor", "tested at": "1 µM", "endpoint": "remaining activity", "result": "110%"}
